Assay results as given in ChEMBL document CHEMBL2401625, “Synthesis and evaluation of pharmacological properties of some new xanthone derivatives with piperazine moiety” (Bioorg Med Chem Lett, 2013).
Active and inactive are the calls of the source. The rule behind the calls is not given here.

Legend:
[1] = target: T1, Adrenergic receptor alpha-1 (Rattus norvegicus, UniProt P15823+P23944+P43140); test: Displacement of [3H]prazosin from alpha1-adrenergic receptor in rat cerebral cortex after 30 mins by scintillation counting; assay type: tissue-based
T1 sequence (P15823 whole entry): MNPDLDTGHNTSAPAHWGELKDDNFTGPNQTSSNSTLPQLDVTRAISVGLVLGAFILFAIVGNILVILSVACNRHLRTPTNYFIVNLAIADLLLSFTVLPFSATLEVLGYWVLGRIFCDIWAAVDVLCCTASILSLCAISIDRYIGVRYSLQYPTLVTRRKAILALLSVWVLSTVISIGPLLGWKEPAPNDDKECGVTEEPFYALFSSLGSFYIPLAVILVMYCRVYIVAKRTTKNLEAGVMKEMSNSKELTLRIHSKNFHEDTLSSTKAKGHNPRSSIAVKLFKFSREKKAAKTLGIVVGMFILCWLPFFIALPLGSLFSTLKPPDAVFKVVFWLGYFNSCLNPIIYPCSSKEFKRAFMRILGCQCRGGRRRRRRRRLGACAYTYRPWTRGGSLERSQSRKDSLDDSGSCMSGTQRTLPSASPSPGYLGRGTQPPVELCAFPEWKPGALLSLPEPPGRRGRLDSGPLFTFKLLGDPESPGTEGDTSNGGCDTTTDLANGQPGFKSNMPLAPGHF
T1 sequence (P23944 whole entry): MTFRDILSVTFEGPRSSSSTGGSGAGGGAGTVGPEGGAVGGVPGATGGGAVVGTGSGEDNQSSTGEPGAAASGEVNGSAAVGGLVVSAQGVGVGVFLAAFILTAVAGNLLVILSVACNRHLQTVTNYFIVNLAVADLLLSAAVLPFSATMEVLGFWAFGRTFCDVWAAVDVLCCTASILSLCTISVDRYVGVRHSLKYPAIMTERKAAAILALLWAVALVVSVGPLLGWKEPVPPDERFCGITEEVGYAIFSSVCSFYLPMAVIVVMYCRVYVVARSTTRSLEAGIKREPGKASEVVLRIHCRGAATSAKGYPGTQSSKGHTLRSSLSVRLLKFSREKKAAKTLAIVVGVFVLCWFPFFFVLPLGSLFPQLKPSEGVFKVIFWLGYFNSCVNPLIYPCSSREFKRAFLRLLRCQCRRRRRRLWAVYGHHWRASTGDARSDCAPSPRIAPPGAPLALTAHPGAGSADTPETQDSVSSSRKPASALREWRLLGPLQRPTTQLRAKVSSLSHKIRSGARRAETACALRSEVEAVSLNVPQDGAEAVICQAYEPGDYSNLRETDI
T1 sequence (P43140 whole entry): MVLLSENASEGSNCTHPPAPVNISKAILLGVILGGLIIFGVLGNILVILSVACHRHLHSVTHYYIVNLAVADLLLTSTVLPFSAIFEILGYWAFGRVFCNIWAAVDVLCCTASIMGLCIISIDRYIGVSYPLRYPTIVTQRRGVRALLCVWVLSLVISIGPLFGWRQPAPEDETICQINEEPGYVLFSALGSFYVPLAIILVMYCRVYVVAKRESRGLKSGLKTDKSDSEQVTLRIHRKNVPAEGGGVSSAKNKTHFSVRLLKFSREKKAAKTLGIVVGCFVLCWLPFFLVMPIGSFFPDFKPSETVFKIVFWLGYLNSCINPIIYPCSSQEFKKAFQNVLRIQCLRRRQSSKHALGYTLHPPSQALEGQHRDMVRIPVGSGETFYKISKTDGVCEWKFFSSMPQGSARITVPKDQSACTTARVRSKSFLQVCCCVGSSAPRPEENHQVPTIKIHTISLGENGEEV
How it was run: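 Radioligand binding on rat brain tissue membranes, run in 96-well format. [3H]prazosin was used for α1 (n = 2) and [3H]CGP-12177 for β1 (n = 2). Ki was calculated by the Cheng–Prusoff equation.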

[2] = target: 5-hydroxytryptamine receptor 7 (Homo sapiens, UniProt P34969); test: Displacement of [3H]5-CT from human 5HT7b receptor expressed in HEK293 cells after 1 hr; assay type: cell-based
[3] = target: 5-hydroxytryptamine receptor 6 (Homo sapiens, UniProt P50406); test: Displacement of [3H]LSD from human 5HT6 receptor expressed in HEK293 cells after 1 hr; assay type: cell-based
[4] = target: T2, 5-hydroxytryptamine receptor 1A (Homo sapiens, UniProt P08908); test: Displacement of [3H]8-OH-DPAT from human 5HT1A receptor expressed in HEK293 cells after 1 hr; assay type: cell-based
T2 sequence (P08908 whole entry): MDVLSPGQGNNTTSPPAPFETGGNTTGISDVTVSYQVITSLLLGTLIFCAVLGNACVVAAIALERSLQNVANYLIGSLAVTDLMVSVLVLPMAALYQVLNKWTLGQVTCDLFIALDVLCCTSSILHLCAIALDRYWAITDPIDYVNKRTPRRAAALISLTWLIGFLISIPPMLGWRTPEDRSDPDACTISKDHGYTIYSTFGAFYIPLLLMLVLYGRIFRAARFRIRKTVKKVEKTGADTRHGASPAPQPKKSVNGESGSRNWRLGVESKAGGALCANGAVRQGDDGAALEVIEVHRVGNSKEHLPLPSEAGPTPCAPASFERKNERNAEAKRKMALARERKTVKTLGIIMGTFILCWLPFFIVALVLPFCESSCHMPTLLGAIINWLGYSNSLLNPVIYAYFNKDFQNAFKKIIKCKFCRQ

Rattus norvegicus [5] = species on record: Rattus norvegicus; test: Displacement of [3H]CGP-12177 from beta1-adrenergic receptor in rat cerebral cortex at 50 uM after 60 mins by scintillation counting; assay type: tissue-based
[6] = Displacement of [3H]CGP-12177 from beta1-adrenergic receptor in rat cerebral cortex after 60 mins by scintillation counting; assay type: tissue-based
How it was run: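 Radioligand binding on rat brain tissue membranes, run in 96-well format. Ki was calculated by the Cheng–Prusoff equation.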

Rattus norvegicus [7] = test: Neurotoxicity in Sprague-Dawley rat assessed as minimal motor impairment at 30 mg/kg, po after 4 hrs by rotorod test; settings: in vivo
Mus musculus [8] = test: Neurotoxicity in CF1 mouse assessed as minimal motor impairment at 300 mg/kg, ip after 0.5 hrs by rotorod test; assay type: toxicity, organism-based; set-up: dose 300 mg/kg, route intraperitoneal; settings: in vivo
How it was run: (§1)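 Rotarod neurotoxicity screen in mice dosed i.p. at 30, 100 or 300 mg/kg, read 0.5 or 4 h after dosing. The animal must stay on a rod rotating at 6 rpm without falling, measured 3 times within 1 min. A fall counts as minimal motor impairment. Result is recorded as impaired animals over animals used.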

Rattus norvegicus [9] = test: Neurotoxicity in Sprague-Dawley rat assessed as minimal motor impairment at 30 mg/kg, po after 1 hr by rotorod test; settings: in vivo
Rattus norvegicus [10] = test: Neurotoxicity in Sprague-Dawley rat assessed as minimal motor impairment at 30 mg/kg, po after 2 hrs by rotorod test; settings: in vivo
Mus musculus [11] = test: Neurotoxicity in CF1 mouse assessed as minimal motor impairment at 100 mg/kg, ip after 4 hrs by rotorod test; assay type: toxicity, organism-based; set-up: dose 100 mg/kg, route intraperitoneal; settings: in vivo; how it was run: as §1
Rattus norvegicus [12] = test: Neurotoxicity in Sprague-Dawley rat assessed as minimal motor impairment at 30 mg/kg, po after 0.5 hrs by rotorod test; settings: in vivo
Mus musculus [13] = test: Neurotoxicity in CF1 mouse assessed as minimal motor impairment at 30 mg/kg, ip after 0.5 hrs by rotorod test; assay type: toxicity, organism-based; set-up: dose 30 mg/kg, route intraperitoneal; settings: in vivo; how it was run: as §1
Rattus norvegicus [14] = test: Neurotoxicity in Sprague-Dawley rat assessed as minimal motor impairment at 30 mg/kg, po after 0.25 hrs by rotorod test; settings: in vivo
Mus musculus [15] = test: Neurotoxicity in CF1 mouse assessed as minimal motor impairment at 30 mg/kg, ip after 4 hrs by rotorod test; assay type: toxicity, organism-based; set-up: dose 30 mg/kg, route intraperitoneal; settings: in vivo; how it was run: as §1
Mus musculus [16] = test: Neurotoxicity in CF1 mouse assessed as minimal motor impairment at 300 mg/kg, ip after 4 hrs by rotorod test; assay type: toxicity, organism-based; set-up: dose 300 mg/kg, route intraperitoneal; settings: in vivo; how it was run: as §1

Chain of 5-hydroxytryptamine receptor 6 (P50406 whole entry): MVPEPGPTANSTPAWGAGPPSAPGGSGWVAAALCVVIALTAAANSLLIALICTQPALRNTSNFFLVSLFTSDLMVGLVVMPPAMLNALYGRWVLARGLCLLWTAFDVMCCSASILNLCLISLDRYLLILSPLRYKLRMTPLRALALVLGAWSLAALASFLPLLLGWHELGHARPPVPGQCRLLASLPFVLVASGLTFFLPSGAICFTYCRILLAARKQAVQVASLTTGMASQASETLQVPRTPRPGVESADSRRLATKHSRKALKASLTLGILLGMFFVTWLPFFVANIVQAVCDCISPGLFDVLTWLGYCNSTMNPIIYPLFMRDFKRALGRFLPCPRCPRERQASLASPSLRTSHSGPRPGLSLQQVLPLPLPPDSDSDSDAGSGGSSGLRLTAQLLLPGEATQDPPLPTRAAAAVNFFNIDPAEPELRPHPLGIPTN
Chain of 5-hydroxytryptamine receptor 7 (P34969 whole entry): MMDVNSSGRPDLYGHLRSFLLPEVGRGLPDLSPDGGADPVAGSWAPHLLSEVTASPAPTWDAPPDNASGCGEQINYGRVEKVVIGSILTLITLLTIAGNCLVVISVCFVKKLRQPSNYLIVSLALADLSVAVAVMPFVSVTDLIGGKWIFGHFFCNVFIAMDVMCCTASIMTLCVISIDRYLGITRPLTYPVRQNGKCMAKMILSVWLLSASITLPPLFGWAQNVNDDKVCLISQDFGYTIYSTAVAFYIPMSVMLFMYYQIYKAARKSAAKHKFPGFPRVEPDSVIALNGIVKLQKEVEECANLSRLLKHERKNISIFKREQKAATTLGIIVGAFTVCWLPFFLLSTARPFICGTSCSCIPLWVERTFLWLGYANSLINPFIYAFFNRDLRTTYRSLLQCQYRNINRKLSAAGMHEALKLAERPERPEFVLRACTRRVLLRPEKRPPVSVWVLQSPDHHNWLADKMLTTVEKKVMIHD

SMILES | Ki [1] | Ki [2] | Ki [3] | Ki [4] | inhibition (Rattus norvegicus [5]) | Ki [6] | Activity (Rattus norvegicus [7]) | Activity (Mus musculus [8]) | Activity (Rattus norvegicus [9]) | Activity (Rattus norvegicus [10]) | Activity (Mus musculus [11]) | Activity (Rattus norvegicus [12]) | Activity (Mus musculus [13]) | Activity (Rattus norvegicus [14]) | Activity (Mus musculus [15]) | Activity (Mus musculus [16])
COc1ccccc1N1CCN(Cc2ccc3oc4ccccc4c(=O)c3c2)CC1.Cl | 3.66 µM | 0.426 µM | 5.94 µM | 0.117 µM | – | > 10 µM | – | – | – | – | – | – | – | – | – | –
COc1ccc2c(=O)c3cc(CN4CCN(C)CC4)ccc3oc2c1 | – | – | – | – | – | – | Non-toxic | Toxic | Non-toxic | Non-toxic | Non-toxic | Non-toxic | Non-toxic | Non-toxic | Non-toxic | –
COc1ccc2c(=O)c3cc(CN4CCN(c5ccccc5OC)CC4)ccc3oc2c1 | – | – | – | – | – | – | – | Non-toxic | – | – | Non-toxic | – | Non-toxic | – | Non-toxic | Non-toxic

Second part, led by results:

Ki [1] | Ki [2] | Ki [3] | Ki [4] | inhibition (Rattus norvegicus [5]) | Ki [6] | SMILES | Activity (Rattus norvegicus [7]) | Activity (Mus musculus [8]) | Activity (Rattus norvegicus [9]) | Activity (Rattus norvegicus [10]) | Activity (Mus musculus [11]) | Activity (Rattus norvegicus [12]) | Activity (Mus musculus [13]) | Activity (Rattus norvegicus [14]) | Activity (Mus musculus [15]) | Activity (Mus musculus [16])
0.65 µM | 10.5 µM | 19.5 µM | 13.3 µM | inactive | – | CN1CCN(Cc2cccc3c(=O)c4ccc(Cl)cc4oc23)CC1.Cl.Cl.Cl | – | – | – | – | – | – | – | – | – | –
0.49 µM | 17 µM | 19.1 µM | 15.8 µM | – | – | COc1ccc2c(=O)c3cc(CN4CCN(C)CC4)ccc3oc2c1.Cl.Cl | – | – | – | – | – | – | – | – | – | –
